The labels stand for the following.
B1: tRNA (parent)
chain: GUUCCGUUGGCGUAAUGGUAACGCGUCUCCCUCCUAAGGAGAAGACUGCGGGUUCGAGUCCCGUACGGAACG

Fewer inactive variants are shown than the library holds.

These results are taken from the RNAGym collection of RNA variant scans (doi:10.1126/science.aae0568).

The variants in the series derive from B1. The experiment in a line: yeast fitness relative to wild type (ratio to wild type); higher = fitter; tRNA-Arg(CCU), competitive growth, 37 C, YPD. Summed up:
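Genotype frequency changes were the basis for Darwinian fitness relative to wild type. The frequencies came from 100-nucleotide paired-end sequencing of gene amplicons from the start population and each end population of pooled yeast strains with tRNA-Arg(CCU) gene variants at the native locus. Competition ran in YPD at 37°C for 24 hours in six replicates, genotypes needed ≥ 100 starting reads, and estimates < 0.5 were set to 0.5.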
As for G9C U13C C31G A65U, the yeast fitness is ≤ 0.5.

With U28C A40C, the yeast fitness was determined as 0.902.

On to U13C A45C G56A, for which the yeast fitness is 0.743.

For A14G C24G A42C G63A, the yeast fitness was ≤ 0.5.

Regarding C11A A21G, the yeast fitness worked out at 0.774.

In the case of C46A C55A A65C, the yeast fitness is 0.533.

As to C5U A69C, the yeast fitness turned out to be 0.865.

As for U28G A40C A42G A69C, the yeast fitness was found to be 0.808.

G9A A37C A65C: the yeast fitness amounted to 0.56.

C30A A36G A65G: the yeast fitness is 0.648.

On to C11A A21G C34U A37G C62A, for which the yeast fitness is ≤ 0.5.

On to C34G A45U U53G A57G, for which the yeast fitness was determined as 0.569.

With C5A C31G A37G A70U, the yeast fitness was found to be 0.532.

G25A A42U A65C G67U: the yeast fitness was ≤ 0.5.

Take A14C U16A U54A G58C: the yeast fitness was ≤ 0.5.

Turning to A14G C31U C34U G38A C46U, the yeast fitness was ≤ 0.5.

In the case of U16C A36U A65U, the yeast fitness was ≤ 0.5.

Consider C4G G6C G9A A20G C55A C61A, for which the yeast fitness turned out to be 0.615.

For U3A A14G G23C, the yeast fitness amounted to 0.716.

Consider C5G A20C G23A U54A, for which the yeast fitness is ≤ 0.5.

Take A20C A40G C60G: the yeast fitness is ≤ 0.5.

In the case of G48C U53C, the yeast fitness came to 0.694.

Regarding U2A A21U C29U A40U U53A C60A A65G, the yeast fitness was ≤ 0.5.

For C49U G68U, the yeast fitness was 0.976.

With G9A A21G C61U A65U, the yeast fitness was ≤ 0.5.

C11A C27G U35A A43U U54C: the yeast fitness worked out at 0.556.

Consider C5G A14C A37G C62G A69U, for which the yeast fitness was ≤ 0.5.

With C11U G12A G18C U47C G68C, the yeast fitness was ≤ 0.5.

On to G9C C11G A20U C31U G38C, for which the yeast fitness is ≤ 0.5.

Regarding G50A C55U G67C, the yeast fitness is 0.563.

As to U26A C49G G56U, the yeast fitness was ≤ 0.5.

As to G23A A36C U47C G48C, the yeast fitness was ≤ 0.5.

Consider C11A C24U C34U G58C C62G G67A, for which the yeast fitness worked out at 0.544.

Regarding C24U U32G G51A, the yeast fitness is ≤ 0.5.

As for C4U G68A, the yeast fitness was 0.856.

Turning to U7C G48A A69C, the yeast fitness amounted to 0.695.

In the case of G9A G48A G50C A65G C66U, the yeast fitness is ≤ 0.5.

G9A C33U A37U: the yeast fitness was 0.605.

As for G10C A43U C46G, the yeast fitness was ≤ 0.5.

On to A21C C29U A45U, for which the yeast fitness is 0.521.

Turning to C4A C5U U19A A42G, the yeast fitness was ≤ 0.5.

G12C A43U: the yeast fitness was determined as 0.892.

As to A21G G48C C66U G67C A70G, the yeast fitness is ≤ 0.5.

With G6A U54C, the yeast fitness is 0.948.

C5G A65U G67C: the yeast fitness stood at 0.569.

As to U26G A69C, the yeast fitness was 0.948.

As for G6A A14U U64G, the yeast fitness is 0.664.

A20C C22G U47G G51C G63A G68C: the yeast fitness is ≤ 0.5.

Consider G18A U19A C27U, for which the yeast fitness is 0.707.

In the case of C5G C24U C66A, the yeast fitness was ≤ 0.5.

Take C5U A20C G67A: the yeast fitness is 1.01.

Turning to U13C C34U G48C C61U G67A, the yeast fitness was ≤ 0.5.

Take U16G A43U G50C: the yeast fitness was determined as 0.576.

With C22U U53G, the yeast fitness is ≤ 0.5.

Regarding C33G A36U A57C, the yeast fitness is ≤ 0.5.

Take C29U C34A: the yeast fitness worked out at 0.761.

C4G G18C A45G C62A A69C: the yeast fitness is ≤ 0.5.

Consider C34G G41C A69U, for which the yeast fitness is ≤ 0.5.

On to A14C C27U C46U A70G, for which the yeast fitness is ≤ 0.5.

On to C5G A21G U32C A69C, for which the yeast fitness is ≤ 0.5.

For U8C C27U C34G, the yeast fitness is ≤ 0.5.

Regarding G25A G50A C66U, the yeast fitness came out at 0.629.

As for U8A G12A C22A C31G A65C, the yeast fitness is ≤ 0.5.

Take G9C A15C U35C U59A: the yeast fitness was 0.605.

Take C27G U28A C34U: the yeast fitness was ≤ 0.5.

In the case of A14G A42G G51C, the yeast fitness was ≤ 0.5.

For C60G G68C, the yeast fitness was found to be 0.603.

Turning to C5A G17C G18C G58A U59G, the yeast fitness came to 0.535.

In the case of C5U G44A C55U, the yeast fitness is 0.629.

Consider A21G G58C, for which the yeast fitness worked out at 1.01.

With U2G C22U U32C, the yeast fitness is ≤ 0.5.

For A15U C29G C31G, the yeast fitness is ≤ 0.5.

On to U64C C66U, for which the yeast fitness stood at 0.958.

As for C4G U8A A14C G48A G63C, the yeast fitness was ≤ 0.5.

For C5U C29U A36G U59A, the yeast fitness is ≤ 0.5.

Regarding C55U A57U U64G, the yeast fitness is 0.585.

Regarding C24U C29A A40G, the yeast fitness came out at 0.514.

For C11U C22G C29G G41A, the yeast fitness is ≤ 0.5.

Turning to G17A A20G C34U C55G, the yeast fitness was ≤ 0.5.

As for U2A C24G A37C C66U, the yeast fitness is ≤ 0.5.

Take C31G G50C G58C: the yeast fitness amounted to 0.571.

For the variant U28A G67C, the yeast fitness came to 0.774.

Regarding C5U A20G C22G C29A A45U, the yeast fitness turned out to be 0.563.

In the case of G10C C24U C29A A45U C46G U47A G50A U64G, the yeast fitness was 0.575.

C4A G23A U35G C61A: the yeast fitness was ≤ 0.5.

Regarding A37G A42U G48C C49U A65G, the yeast fitness is ≤ 0.5.

As for G25A A40U, the yeast fitness was determined as 0.924.

Consider G39C A70C, for which the yeast fitness was 0.769.

As to U35C A42C, the yeast fitness came to 0.819.

Consider C34G A36C C55G, for which the yeast fitness is ≤ 0.5.

In the case of C5U U7A A65C, the yeast fitness was found to be 0.64.

Consider U26G U28A A45C, for which the yeast fitness was ≤ 0.5.

Take U2C C29U G56A: the yeast fitness was 0.625.

For A14U C27G A36G G52C C61A, the yeast fitness was ≤ 0.5.

As for U19A C62U, the yeast fitness worked out at 0.931.

A15G G17C C61A: the yeast fitness is ≤ 0.5.

For the variant G6A C27G A36C A42C A57U U64A A70C, the yeast fitness was ≤ 0.5.

G6C A43C: the yeast fitness is 0.739.

G6C G25A A43U G67C: the yeast fitness was ≤ 0.5.

Take G6C U7C G9C C66U: the yeast fitness was determined as 0.546.

Take G18A A36U: the yeast fitness was found to be 0.66.

Take C4U A15U C66U: the yeast fitness is 0.649.

C4G A57G C61U: the yeast fitness is 0.629.

Consider G50C C55U, for which the yeast fitness was found to be 0.716.

Take C29U U35C C62U A70U: the yeast fitness was ≤ 0.5.

As to U26A G52C, the yeast fitness was 0.645.

Regarding U2G U3C G10C A69C, the yeast fitness was ≤ 0.5.

Turning to G6A U35G A43C G51A, the yeast fitness was ≤ 0.5.

As to G48C C62U G68C, the yeast fitness is 0.557.

In the case of U3G U28G, the yeast fitness amounted to 0.661.

Consider G10C A37C C60G, for which the yeast fitness was ≤ 0.5.

As to A14G C29G C46U A57G C61U, the yeast fitness is ≤ 0.5.

Take C22G U28A C31G C55A: the yeast fitness was ≤ 0.5.

As to A15C G18A A20U, the yeast fitness was ≤ 0.5.

As to U13A C22G C24A C46G C55U C61A, the yeast fitness is ≤ 0.5.

With C5G G52C C66U, the yeast fitness is ≤ 0.5.

Consider G6A G9A C24G U35A G48C, for which the yeast fitness is ≤ 0.5.

On to G10A A21C C24A A65C, for which the yeast fitness was determined as 0.521.

Regarding U2C G18A G25A C66U, the yeast fitness was ≤ 0.5.

Turning to C22U G25A C55U C66U, the yeast fitness was ≤ 0.5.

As to G41A G51A C66A, the yeast fitness was ≤ 0.5.

Turning to U8A A36C U53C, the yeast fitness is ≤ 0.5.

Take A21C C22U C31U C33U C62A: the yeast fitness worked out at 0.61.

C31A U35A A36U U47C C66U: the yeast fitness is ≤ 0.5.

Take A20U A21G C22A C49G: the yeast fitness is ≤ 0.5.

Take U8C C30U: the yeast fitness was determined as 0.935.

C11U A42U: the yeast fitness turned out to be 0.897.

With A20C C60A, the yeast fitness was 0.587.

As to U3G C30U A43U G48C G68C, the yeast fitness is ≤ 0.5.

Take A36G A57G C61U: the yeast fitness was found to be 0.56.

U7A U16C A21U U26A C46U C60U: the yeast fitness stood at 0.55.

Turning to G18A U59C A69G, the yeast fitness was ≤ 0.5.

On to C30A A40U G58U, for which the yeast fitness was ≤ 0.5.

As for C31A G50C, the yeast fitness was 0.566.

As for U3C A45U U64C, the yeast fitness is 0.709.

In the case of C5A U26C C27U, the yeast fitness was 0.687.

As for C4G A15C U26G G41C C60G, the yeast fitness came out at 0.631.

In the case of U8A U13A A14C U16A G67A, the yeast fitness was 0.584.

For the variant G6A G39C U64C, the yeast fitness worked out at 0.605.

As to A43C G63C, the yeast fitness is 0.692.

U19C A20C A21U: the yeast fitness is ≤ 0.5.

Turning to A15C A36C G48A, the yeast fitness was found to be 0.516.

For A21C C46U A65U, the yeast fitness turned out to be 0.556.

A15U G63A: the yeast fitness amounted to 0.675.

On to G18A G23A A43C U59A, for which the yeast fitness is ≤ 0.5.

On to G17C A37G G56C, for which the yeast fitness is ≤ 0.5.

On to C27U A45C U64G, for which the yeast fitness turned out to be 0.584.

For the variant C31A G39A U47A G68C, the yeast fitness was ≤ 0.5.

C5G G51A: the yeast fitness came to 0.78.

On to C24U C34G G63U A70U, for which the yeast fitness was determined as 0.542.

For the variant U16G G44C, the yeast fitness is 0.912.

As to C4U U35A G44C C66U G67U A70G, the yeast fitness is ≤ 0.5.

For the variant G56C G68A, the yeast fitness was determined as 0.7.

On to G6C C27U A57C A70U, for which the yeast fitness is 0.537.

With C5U U26C A36C U64A, the yeast fitness was ≤ 0.5.

Regarding U16C C34G, the yeast fitness turned out to be 0.609.

As for C4G C34G, the yeast fitness was determined as 0.574.

As for C22G C29G C33U A42G G50A C66U, the yeast fitness is ≤ 0.5.

As to A37C C46G C62U, the yeast fitness amounted to 0.872.

Regarding A14U U54C C62U G68C, the yeast fitness was ≤ 0.5.

On to A21U C33G A70U, for which the yeast fitness was ≤ 0.5.

With U16A C60U, the yeast fitness turned out to be 0.805.

G6A A20G C60G: the yeast fitness was ≤ 0.5.

For the variant G41C G48A C55A, the yeast fitness amounted to 0.569.

For U7A A14G G18C U54C, the yeast fitness is ≤ 0.5.

For the variant U2G C11G G38C G44A, the yeast fitness is ≤ 0.5.

A21U C22U U26C: the yeast fitness is ≤ 0.5.
